According to PMC6777341 (ACS chemical neuroscience, 2017):
Marks after values point to notes of the source that are not given here. Values belong to the compound of their own block, whether it stands above or below them.

Experiments:
[1] = biological target: human NPFF1 receptor (Homo sapiens, UniProt Q9GZQ6); test: NPFF1 calcium mobilization assay; assay type: cell-based; conditions: for Ca^2+ NPFF1 Ke: Table 1
[2] = biological target: human NPFF2 receptor (Homo sapiens, UniProt Q9Y5X5); test: NPFF2 calcium mobilization assay; assay type: cell-based; conditions: for Ca^2+ NPFF2 Ke: Table 1
Sequence of human NPFF2 receptor (Q9Y5X5 whole entry): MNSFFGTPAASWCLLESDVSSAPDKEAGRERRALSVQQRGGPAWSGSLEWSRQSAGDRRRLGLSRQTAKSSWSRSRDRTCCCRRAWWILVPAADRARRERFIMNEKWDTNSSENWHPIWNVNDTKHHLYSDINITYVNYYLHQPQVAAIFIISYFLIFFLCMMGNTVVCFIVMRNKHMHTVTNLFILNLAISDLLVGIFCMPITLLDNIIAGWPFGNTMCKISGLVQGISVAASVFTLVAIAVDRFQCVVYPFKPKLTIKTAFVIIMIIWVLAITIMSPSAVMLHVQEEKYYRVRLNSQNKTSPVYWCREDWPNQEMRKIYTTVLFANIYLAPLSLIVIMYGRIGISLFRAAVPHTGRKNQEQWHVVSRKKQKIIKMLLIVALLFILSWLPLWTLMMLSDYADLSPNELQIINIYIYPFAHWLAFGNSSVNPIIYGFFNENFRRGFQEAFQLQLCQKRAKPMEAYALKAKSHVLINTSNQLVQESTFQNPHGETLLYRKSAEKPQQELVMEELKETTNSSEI

[3] = biological target: human NPFFR2 (Homo sapiens, UniProt Q9Y5X5); test: Lance cAMP assay, NPFFR2-CHO cells; assay type: cell-based
Sequence of human NPFFR2 (Q9Y5X5 whole entry): as above

[4] = system: MDCK-MDR1 cells; test: Bidirectional MDCK-MDR1 permeability assay; assay type: in vitro ADME
Procedure, shortened: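 MDCK-MDR1 cells at passage 5 were grown 3 days on polycarbonate Transwell supports in DMEM/10% FBS, then rinsed and equilibrated 30 min at 37 °C in HBSS with 10 mM HEPES, 0.25% BSA, pH 7.4, and TEER was measured. Test compound at 10 μM was added apically (A-to-B) or basolaterally (B-to-A) at 37 °C with agitation.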

[5] = system: fentanyl-induced hyperalgesia; test: Fentanyl-induced hyperalgesia; assay type: in vivo, rat; conditions: rats, i.p., day 1 after fentanyl, N=6
[6] = biological target: human NPFFR1 (Homo sapiens, UniProt Q9GZQ6); test: Lance cAMP assay, NPFFR1-CHO cells; assay type: cell-based
Sequence of human NPFFR1 (Q9GZQ6 whole entry): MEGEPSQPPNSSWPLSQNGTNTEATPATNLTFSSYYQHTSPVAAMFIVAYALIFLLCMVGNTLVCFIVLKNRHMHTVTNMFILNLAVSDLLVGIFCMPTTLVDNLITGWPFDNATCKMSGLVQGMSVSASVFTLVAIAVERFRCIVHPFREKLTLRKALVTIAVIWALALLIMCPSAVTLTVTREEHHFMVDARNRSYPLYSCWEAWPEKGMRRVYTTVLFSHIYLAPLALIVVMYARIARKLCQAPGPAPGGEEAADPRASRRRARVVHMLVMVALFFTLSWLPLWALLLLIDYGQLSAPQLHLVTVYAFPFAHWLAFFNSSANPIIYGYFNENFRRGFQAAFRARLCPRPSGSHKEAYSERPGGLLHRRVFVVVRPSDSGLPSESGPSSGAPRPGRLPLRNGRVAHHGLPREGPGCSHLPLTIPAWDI

[7] = system: NPFF receptors; test: Curve-shift assays, type of antagonism; assay type: cell-based, human; conditions: standard incubation; typical competitive profile with longer incubations
[8] = apparent Ke from right shift of NPFF curve, 15 min pretreatment
[9] = footnote c: pre-incubation 45 min or 1 hr

Sequence of human NPFF1 receptor (Q9GZQ6 whole entry): as above

Ca^2+ NPFF1 Ke [1, 8]: 1.88 ± 0.21 µM | Ca^2+ NPFF2 Ke [2, 9]: 1.26 ± 0.8^c μM
SMILES: COc1ccc(CN[C@H]2C[C@@H](C(=O)NC(C)(C)C)N(Cc3ccccc3Cl)C2)cc1 [Compound 15, (2S,4S)-N-tert-Butyl-1-[(2-chlorophenyl)methyl]-4-{[(4-methoxyphenyl)methyl]amino} pyrrolidine-2-carboxamide]

type of antagonism in curve-shift assays [7]: insurmountable antagonism | Ca^2+ NPFF1 Ke [1, 9]: 0.78 ± 0.08^c μM | NPFF1 Ke ([1]; calcium mobilization assay): 0.78 µM | cAMP NPFF2 Ke ([3]; Table 1): 3.90 ± 1.1 µM | Ca^2+ NPFF2 Ke [2, 9]: 2.01 ± 0.44^c μM | cAMP NPFF1 Ke ([6]; Table 1): 1.72 ± 0.32 µM
SMILES: COc1ccc(CN[C@H]2C[C@@H](C(=O)NCc3ccccc3)N(Cc3ccccc3Cl)C2)cc1 [Compound 23, (2S,4S)-N-Benzyl-1-[(2-chlorophenyl)methyl]-4-{[(4-methoxyphenyl)methyl]amino} pyrrolidine-2-carboxamide]

Kb [3]: > 10000 nM | Kb [6]: 1520 ± 110 nM
SMILES: COc1ccc(CN[C@H]2C[C@@H](C(=O)NCCc3ccc(OC)c(OC)c3)N(Cc3ccccc3Cl)C2)cc1 [Compound 27, (2S,4S)-1-[(2-Chlorophenyl)methyl]-N-[2-(3,4-dimethoxyphenyl)ethyl]-4-{[(4-methoxyphenyl)methyl]amino}pyrrolidine-2-carboxamide]

Kb [2]: 2080 ± 380 nM
SMILES: COc1ccc(CN[C@H]2C[C@@H](C(=O)NCCc3ccc(N(C)C)cc3)N(Cc3ccccc3Cl)C2)cc1 [Compound 28, (2S,4S)-1-[(2-Chlorophenyl)methyl]-N-{2-[4-(dimethylamino)phenyl]ethyl}-4-{[(4-methoxyphenyl)methyl]amino}pyrrolidine-2-carboxamide]

Kb [2]: 2420 ± 260 nM
SMILES: COc1ccc(CN[C@H]2C[C@@H](C(=O)NCCc3ccc(C(C)(C)C)cc3)N(Cc3ccccc3Cl)C2)cc1 [Compound 31, (2S,4S)-N-[2-(4-tert-Butylphenyl)ethyl]-1-[(2-chlorophenyl)methyl]-4-{[(4-methoxyphenyl)methyl]amino}pyrrolidine-2-carboxamide]

type of antagonism in curve-shift assays [7]: insurmountable antagonism | Kb [3]: > 10000 nM | Kb [6]: 2310 ± 420 nM
SMILES: CCCN(CCC)C(=O)[C@@H]1C[C@H](NCc2ccc(OC)cc2)CN1Cc1ccccc1Cl [Compound 41, (2S,4S)-1-[(2-Chlorophenyl)methyl]-4-{[(4-methoxyphenyl)methyl]amino}-N,N-dipropylpyrrolidine-2-carboxamide]

type of antagonism in curve-shift assays [7]: insurmountable antagonism
SMILES: COc1ccc(CN[C@H]2C[C@@H](C(=O)N3CCN(c4ccccc4)CC3)N(Cc3ccccc3Cl)C2)cc1 [Compound 42, (3S,5S)-1-[(2-Chlorophenyl)methyl]-N-[(4-methoxyphenyl)methyl]-5-(4-phenylpiperazine-1-carbonyl)pyrrolidin-3-amine]

Kb [3]: > 10000 nM | Kb [6]: 1070 ± 270 nM
SMILES: CSc1ccc(CN[C@H]2C[C@@H](C(=O)NCCc3ccc(F)c(F)c3)N(Cc3ccccc3Cl)C2)cc1 [Compound 47, (2S,4S)-1-[(2-Chlorophenyl)methyl]-N-[2-(3,4-difluorophenyl)ethyl]-4-{[(4-(methylthio)phenyl)methyl]amino}pyrrolidine-2-carboxamide]

More lines, now with the values behind:

SMILES: CNC(=O)[C@@H]1C[C@H](NCc2ccc(OC)cc2)CN1Cc1ccccc1Cl [Compound 10, (2S,4S)-1-[(2-Chlorophenyl)methyl]-4-{[(4-methoxyphenyl)methyl]amino}-N-methylpyrrolidine-2-carboxamide]
NPFF1 antagonist activity (in words) ([1]; calcium mobilization assay): inactive | NPFF2 antagonist activity (in words) ([2]; calcium mobilization assay): inactive

SMILES: CCNC(=O)[C@@H]1C[C@H](NCc2ccc(OC)cc2)CN1Cc1ccccc1Cl [Compound 11, (2S,4S)-1-[(2-Chlorophenyl)methyl]-N-ethyl-4-{[(4-methoxyphenyl)methyl]amino} pyrrolidine-2-carboxamide]
Ca^2+ NPFF1 Ke [1, 8]: >10^b μM | NPFF1 Ke ([1]; calcium mobilization assay): > 10 µM | NPFF1 antagonist activity (in words) ([1]; calcium mobilization assay): inactive | Ca^2+ NPFF2 Ke [2, 8]: >10^b μM | NPFF2 antagonist activity (in words) ([2]; calcium mobilization assay): inactive

SMILES: CCCCNC(=O)[C@@H]1C[C@H](NCc2ccc(OC)cc2)CN1Cc1ccccc1Cl [Compound 13, (2S,4S)-N-Butyl-1-[(2-chlorophenyl)methyl]-4-{[(4-methoxyphenyl)methyl]amino} pyrrolidine-2-carboxamide]
Ca^2+ NPFF1 Ke [1, 8]: 1.24 ± 0.14 µM

SMILES: CCC(C)NC(=O)[C@@H]1C[C@H](NCc2ccc(OC)cc2)CN1Cc1ccccc1Cl (stereo partly drawn) [Compound 14, (2S,4S)-N-(Butan-2-yl)-1-[(2-chlorophenyl)methyl]-4-{[(4-methoxyphenyl)methyl]amino} pyrrolidine-2-carboxamide]
Ca^2+ NPFF1 Ke [1, 8]: 1.50 ± 0.06 µM | Ca^2+ NPFF2 Ke [2, 8]: 3.68 ± 0.35^b μM

SMILES: CCCCCNC(=O)[C@@H]1C[C@H](NCc2ccc(OC)cc2)CN1Cc1ccccc1Cl [Compound 16, (2S,4S)-1-[(2-Chlorophenyl)methyl]-4-{[(4-methoxyphenyl)methyl]amino}-N-pentylpyrrolidine-2-carboxamide]
Hill slope of NPFF + compound curve ([1]; calcium mobilization assay, NPFF1 cells): 1.7 | Hill slope of NPFF + compound curve ([3]; cAMP assay, FF2 cells): 1.3 | Hill slope of NPFF + compound curve ([2]; calcium mobilization assay, FF2 cells): 1.1 | rate B to A ([4]; MDCK-MDR1): 6.7e-06 cm/s | rate apical (A) to basolateral (B) ([4]; MDCK-MDR1): 7.6e-06 cm/s | Pgp substrate status ([4]; as indicated by the efflux ratio): not Pgp substrates | doses significantly different from vehicle (Bonferroni post hoc) [5]: significant differences at 10 and 32 mg/kg | Kb [6]: 360 ± 80 nM | Hill slope of NPFF + compound curve ([6]; cAMP assay, NPFF1 cells): 1.3

SMILES: CCCCCCNC(=O)[C@@H]1C[C@H](NCc2ccc(OC)cc2)CN1Cc1ccccc1Cl [Compound 18, (2S,4S)-1-[(2-Chlorophenyl)methyl]-4-{[(4-methoxyphenyl)methyl]amino}-N-hexylpyrrolidine-2-carboxamide]
Kb [3]: 2480 ± 270 nM | Kb [6]: 1980 ± 280 nM

SMILES: CCCCCCCCCCNC(=O)[C@@H]1C[C@H](NCc2ccc(OC)cc2)CN1Cc1ccccc1Cl [Compound 19, (2S,4S)-1-[(2-Chlorophenyl)methyl]-N-decyl-4-{[(4-methoxyphenyl)methyl]amino} pyrrolidine-2-carboxamide]
Ca^2+ NPFF1 Ke [1, 9]: >10^b,c μM | NPFF1 antagonist activity (in words) ([1]; calcium mobilization assay): completely abolished

SMILES: CCN(CC)C(=O)[C@@H]1C[C@H](NCc2ccc(OC)cc2)CN1Cc1ccccc1Cl [Compound 22, (2S,4S)-1-[(2-Chlorophenyl)methyl]-N,N-diethyl-4-{[(4-methoxyphenyl)methyl]amino} pyrrolidine-2-carboxamide]
Ca^2+ NPFF1 Ke [1, 8]: >10^b μM | NPFF1 antagonist activity (in words) ([1]; calcium mobilization assay): inactive | NPFF2 antagonist activity (in words) ([2]; calcium mobilization assay): inactive

SMILES: COc1ccc(CN[C@H]2C[C@@H](C(=O)NCCc3ccccc3)N(Cc3ccccc3Cl)C2)cc1 [Compound 24, (2S,4S)-1-[(2-Chlorophenyl)methyl]-4-{[(4-methoxyphenyl)methyl]amino}-N-(2-phenylethyl)pyrrolidine-2-carboxamide]
Kb [2]: 2340 ± 310 nM

SMILES: COc1ccc(CN[C@H]2C[C@@H](C(=O)NCCCc3ccccc3)N(Cc3ccccc3Cl)C2)cc1 [Compound 25, (2S,4S)-1-[(2-Chlorophenyl)methyl]-4-{[(4-methoxyphenyl)methyl]amino}-N-(3-phenylpropyl)pyrrolidine-2-carboxamide]
IC50 [1]: > 10000 nM | NPFF1 antagonist activity (in words) ([1]; calcium mobilization assay): completely abolished the activity

SMILES: COc1ccc(CN[C@H]2C[C@@H](C(=O)NCCc3ccc(Cl)cc3)N(Cc3ccccc3Cl)C2)cc1 [Compound 32, (2S,4S)-N-[2-(4-Chlorophenyl)ethyl]-1-[(2-chlorophenyl)methyl]-4-{[(4-methoxyphenyl)methyl]amino}pyrrolidine-2-carboxamide]
type of antagonism in curve-shift assays [7]: insurmountable antagonism | Kb [1]: 990 ± 220 nM | Kb [3]: 2530 ± 360 nM | Kb [2]: 1830 ± 90 nM | Kb [6]: 1490 ± 100 nM

SMILES: COc1ccc(CN[C@H]2C[C@@H](C(=O)NCCc3ccc(F)c(F)c3)N(Cc3ccccc3Cl)C2)cc1 [Compound 34, (2S,4S)-1-[(2-Chlorophenyl)methyl]-N-[2-(3,4-difluorophenyl)ethyl]-4-{[(4-methoxyphenyl)methyl]amino}pyrrolidine-2-carboxamide]
Kb [2]: 3490 ± 1400 nM

SMILES: COc1ccc(CN[C@H]2C[C@@H](C(=O)NCCc3ccc(F)cc3)N(Cc3ccccc3Cl)C2)cc1 [Compound 35, (2S,4S)-1-[(2-Chlorophenyl)methyl]-N-[2-(4-fluorophenyl)ethyl]-4-{[(4-methoxyphenyl)methyl]amino}pyrrolidine-2-carboxamide]
Kb [3]: > 10000 nM | Kb [6]: 1410 ± 180 nM

SMILES: CCN(CC)C(=O)[C@@H]1C[C@H](NCc2ccc(OC)cc2)CN1Cc1ccccc1Cl [Compound 40, (2S,4S)-1-[(2-Chlorophenyl)methyl]-N,N-diethyl-4-{[(4-methoxyphenyl)methyl]amino} pyrrolidine-2-carboxamide]
Ca^2+ NPFF1 Ke [1, 8]: 2.90 ± 0.15 µM | NPFF1 Ke ([1]; calcium mobilization assay): 2.90 µM | Ca^2+ NPFF2 Ke [2, 8]: 4.93 ± 0.02^b μM

SMILES: CCCCCNC(=O)[C@@H]1C[C@H](NCc2ccc(SC)cc2)CN1Cc1ccccc1Cl [Compound 43, (2S,4S)-1-[(2-Chlorophenyl)methyl]-4-{[(4-(methylthio)phenyl)methyl]amino}-N-pentylpyrrolidine-2-carboxamide]
Kb [3]: 2740 ± 210 nM | Kb [6]: 1070 ± 200 nM

SMILES: CSc1ccc(CN[C@H]2C[C@@H](C(=O)NCCc3ccccc3)N(Cc3ccccc3Cl)C2)cc1 [Compound 44, (2S,4S)-1-[(2-Chlorophenyl)methyl]-4-{[(4-(methylthio)phenyl)methyl]amino}-N-(2-phenylethyl)pyrrolidine-2-carboxamide]
Kb [3]: > 10000 nM | Kb [6]: 1300 ± 140 nM
